Measured values from ChEMBL document CHEMBL5126632, “Balancing Affinity, Selectivity, and Cytotoxicity of Hydrazone-Based G-Quadruplex Ligands for Activation of Interferon β Genes in Cancer Cells” (J Med Chem, 2022).

Key:
Quadruplex DNA [1] = test: Stabilization of c-myc G4 quadruplex d(TTAGGGTTAGGGTTAGGGTTAGGGTT) DNA (unknown origin) assessed as thermal stability by measuring difference in melting temperature t1/2 by circular dichroism spectroscopy (reference value: 72 +/- 0.5 degC); format: nucleic-acid assay
Quadruplex DNA [2] = test: Stabilization of c-kit1 G4 quadruplex d(DNA AGGGAGGGCGCTGGGAGGAGGG) DNA (unknown origin) assessed as thermal stability by measuring difference in melting temperature t1/2 by circular dichroism spectroscopy (reference value: 54 +/- 0.5 degC); format: nucleic-acid assay
[3] = Stabilization of d(CGC GAA TTC GCG TIT CGC GAA TTC GCG) DNA hairpin (unknown origin) assessed as thermal stability by measuring difference in melting temperature t1/2 by circular dichroism spectroscopy (reference value: 75.4 +/- 0.2 degC)
Procedure, shortened: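 CD melting of 15 μM annealed hairpin duplex in 5 mM K phosphate pH 7.0 with 20 mM KCl, with or without ligand at 2 molar equiv added to the folded DNA. The signal was followed at 252 nm from 20 to 100 °C at 1 °C/min, with T1/2 taken from a curve fit. ΔT1/2 is relative to DNA alone; duplicate runs, averaged.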

Quadruplex DNA [4] = test: Stabilization of human Tel26 G4 quadruplex DNA assessed as thermal stability by measuring difference in melting temperature t1/2 by circular dichroism spectroscopy; format: nucleic-acid assay
Quadruplex DNA [5] = test: Stabilization of c-kit2 G4 quadruplex d(CGGGCGGGCGCTAGGGAGGGT) DNA (unknown origin) assessed as thermal stability by measuring difference in melting temperature t1/2 by circular dichroism spectroscopy (reference value: 61.5 +/- 0.5 degC); format: nucleic-acid assay
[6] = Cytotoxicity against mouse MNMCA1 cells assessed as cell survival preincubated for 24 hrs with compound further incubated for 48 hrs in drug free medium by MTT assay; format: functional, cell-based
Procedure, shortened: (§1)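 Exponentially growing cells seeded and treated 24 h after seeding with increasing concentrations for 24 h. Cells then recovered 48 h in drug-free medium. MTT added for 1 h at 37 °C, formazan dissolved in DMSO, absorbance read at 540 nm. IC50 from linear regression. Means ± SEM of two independent experiments in triplicate.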

Quadruplex DNA [7] = test: Displacement of thiazole orange from c-kit2 G4 quadruplex d(CGGGCGGGCGCTAGGGAGGGT) DNA (unknown origin) assessed as relative affinity by fluorescent intercalator displacement assay; format: nucleic-acid assay
Procedure, shortened: (§2)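 G4 DNA at 0.25 μM with 0.5 μM thiazole orange in 5 mM potassium phosphate pH 7.0 containing 20 mM KCl (LiCl for c-myc), 20 °C. Ligand titrated from 0.5 to 20 molar equiv with 3 min equilibration per addition. Excitation 485 nm, emission 500–650 nm. %displacement = 100 − (F/F0×100); DC50 is the concentration displacing 50% TO. Duplicate titrations.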

[8] = Stabilization of F-c-kit1-T (unknown origin) assessed as difference in melting temperature t1/2 in presence of d(CGC GAA TTC GCG TIT CGC GAA TTC GCG) DNA hairpin (unknown origin) measured at 1:15 G4 to hairpin DNA ratio by FRET assay
Procedure, shortened: (§3)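 FRET melting of 0.2 μM prefolded FAM/TAMRA dual-labelled c-kit1 G4 in 5 mM K phosphate pH 7.0 with 20 mM KCl. Ligand was added at 2 molar equiv, with unlabelled hairpin competitor at 3 or 10 μM final (15 or 50 equiv relative to G4). FAM emission was read at 520 nm (excitation 492 nm) while heating at 0.2 °C/min over 15–90 °C. ΔT1/2 is relative to no ligand; at least duplicate, averaged.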

Quadruplex DNA [9] = test: Stabilization of F-c-kit1-T quadruplex DNA (unknown origin) by measuring difference in melting temperature t1/2 by FRET assay; format: nucleic-acid assay
Procedure, shortened: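 FRET melting of 0.2 μM prefolded FAM/TAMRA-labelled c-kit1 in 5 mM potassium phosphate pH 7.0 with 20 mM KCl, with ligand at 2 molar equiv. Unlabelled hairpin competitor added at 3 or 10 μM (15 or 50 equiv). FAM emission at 520 nm (excitation 492 nm) followed from 15 to 90 °C at 0.2 °C/min. ΔT1/2 versus no ligand. At least duplicate.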

Quadruplex DNA [10] = test: Binding affinity to c-kit2 G4 quadruplex d(CGGGCGGGCGCTAGGGAGGGT) DNA (unknown origin) assessed as dissociation constant by Microscale thermophoresis analysis; format: nucleic-acid assay
Procedure, shortened: (§4)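 MST with Cy5.5-labelled G4 oligonucleotide held at 20 nM, folded in 5 mM potassium phosphate pH 7.0 with 20 mM KCl plus 0.1% Tween. Ligand in 1:2 serial dilution mixed 1:1 with DNA, 20% DMSO final. Kd taken from binding curves.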

Quadruplex DNA [11] = test: Binding affinity toc-myc G4 quadruplex d(TTAGGGTTAGGGTTAGGGTTAGGGTT) DNA (unknown origin) assessed as dissociation constant by Microscale thermophoresis analysis; format: nucleic-acid assay; procedure, shortened: as §4
Quadruplex DNA [12] = test: Displacement of thiazole orange from c-kit1 G4 quadruplex d(DNA AGGGAGGGCGCTGGGAGGAGGG) DNA (unknown origin) assessed as relative affinity by fluorescent intercalator displacement assay; format: nucleic-acid assay; procedure, shortened: as §2
Quadruplex DNA [13] = test: Displacement of thiazole orange from c-myc G4 quadruplex d(TTAGGGTTAGGGTTAGGGTTAGGGTT) DNA (unknown origin) assessed as relative affinity by fluorescent intercalator displacement assay; format: nucleic-acid assay; procedure, shortened: as §2
Quadruplex DNA [14] = test: Binding affinity to c-kit1 G4 quadruplex d(DNA AGGGAGGGCGCTGGGAGGAGGG) DNA (unknown origin) assessed as dissociation constant by Microscale thermophoresis analysis; format: nucleic-acid assay; procedure, shortened: as §4
[15] = Stabilization of F-c-kit1-T (unknown origin) assessed as difference in melting temperature t1/2 in presence of d(CGC GAA TTC GCG TIT CGC GAA TTC GCG) DNA hairpin (unknown origin) measured at 1:50 G4 to hairpin DNA ratio by FRET assay; procedure, shortened: as §3
U2OS [16] = test: Induction of DNA damage in human U2OS cells assessed as fold increase in gammaH2AX phosphorylation at […] by measuring fold change at 10 uM incubated for 24 hrs by immunofluorescence microscopy; format: functional
Procedure, shortened: (§5)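 U2OS cells treated 24 h. Fixed with 4% formaldehyde, permeabilized with 0.5% Triton X-100, blocked with 8% BSA, stained with anti-γH2AX (1:500) and Alexa Fluor 594 secondary, DAPI counterstain. Fluorescence microscopy signal quantified as fold over untreated.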

U2OS [17] = test: Cytotoxicity against human U2OS cells assessed as cell survival preincubated for 24 hrs with compound further incubated for 48 hrs in drug free medium by MTT assay; format: functional, cell-based; procedure, shortened: as §1
U2OS [18] = test: Induction of DNA damage in human U2OS cells assessed as increase in gammaH2AX phosphorylation at S139 incubated for 24 hrs by immunofluorescence microscopy; format: functional, cell-based; details: read-out: IC50 (the source's name); procedure, shortened: as §5
Quadruplex DNA [19] = test: Stabilization of G4 quadruplex DNA in human U2OS cells assessed as BG4 foci formation by measuring fold increase in G4 structure at 10 uM by immunofluorescence microscopy; format: cell-based
Procedure, shortened: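 U2OS cells on coverslips treated for […]. Fixed in methanol/acetic acid 3:1, permeabilized with 0.1% Triton X-100, blocked in 2% milk. Stained with 0.5 μg BG4 for 2 h, then anti-FLAG and Alexa Fluor 488 secondary. Signal quantified as fold over untreated.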

[20] = Genotoxicity in mouse MNMCA1 cells assessed as induction of micronuclei formation measured after 24 hrs by DAPI staining based analysis; format: toxicity, cell-based; details: mnmca1, 24 h
[21] = Genotoxicity in mouse MNMCA1 cells assessed as induction of micronuclei formation at 1 uM incubated for 24 hrs by measuring fold change by DAPI staining based analysis; format: toxicity, cell-based; details: mnmca1, 24 h

Structure (SMILES)	ΔTm (Quadruplex DNA [1]) [°C]	ΔTm (Quadruplex DNA [2]) [°C]	ΔTm [3] [°C]	ΔTm (Quadruplex DNA [4]) [°C]	ΔTm (Quadruplex DNA [5]) [°C]	other results
C(=N\NC1=NCCN1)/c1c(-c2ccsc2)nc2n1ccc1nc(-c3ccsc3)c(/C=N/NC3=NCCN3)n12	4.7	10.3	2	3.8	14.9	
Cc1ccc(-c2nc3n(ccc4nc(-c5ccc(C)cc5)c(/C=N/NC(=N)N)n43)c2C=O)cc1	4.6	6.1	2.3	2.1	16.2	
Clc1ccc(-c2nc3n(ccc4nc(-c5ccc(Cl)cc5)c(/C=N/NC5=NCCN5)n43)c2/C=N/NC2=NCCN2)cc1	5.5	9.6	3.5	3.3	13.7	
Cc1ccc(-c2nc3n(ccc4nc(-c5ccc(C)cc5)c(/C=N/NC(=N)N)n43)c2/C=N/NC(=N)N)cc1	15.6	18.5	4.1	5.5	> 30	
N=C(N)N/N=C/c1c(-c2ccc(Cl)cc2)nc2n1ccc1nc(-c3ccccc3)c(/C=N/NC(=N)N)n12	14.3	20.1	2.6	8.3	> 30	
N=C(N)N/N=C/c1c(-c2ccsc2)nc2ccn3c(C=O)c(-c4ccsc4)nc3n12	9.1	16.1	2.7	4.8	25.2	
NCCOc1cc(C(=O)Nc2cc(OCCN)c3ccccc3n2)nc(C(=O)Nc2cc(OCCN)c3ccccc3n2)c1 [PYRIDOSTATIN]						IC50 [6]: 27000 nM
Cc1ccc(-c2nc3n(ccc4nc(-c5ccccc5)c(/C=N/NC(=N)N)n43)c2C=O)cc1	3.1	6.6	1.2	3.8	20.8	
Clc1ccc(-c2nc3n(ccc4nc(-c5ccccc5)c(/C=N/NC5=NCCN5)n43)c2/C=N/NC2=NCCN2)cc1	10.6	17.7	1.2	6.6	19.2	IC50 (Quadruplex DNA [7]): 1400 nM; ΔTm [8]: 24.8 °C; ΔTm (Quadruplex DNA [9]): 26.6 °C; Kd (Quadruplex DNA [10]): 500 nM; Kd (Quadruplex DNA [11]): 1200 nM; IC50 (Quadruplex DNA [12]): 1200 nM; IC50 (Quadruplex DNA [13]): 1300 nM; Kd (Quadruplex DNA [14]): 70 nM; ΔTm [15]: 23.8 °C
N=C(N)N/N=C/c1c(-c2ccccc2)nc2n1ccc1nc(-c3ccc(Cl)cc3)c(/C=N/NC(=N)N)n12	17.6	21.4	2.3	5	> 30	
Clc1ccc(-c2nc3ccn4c(/C=N/NC5=NCCN5)c(-c5ccccc5)nc4n3c2/C=N/NC2=NCCN2)cc1	7.4	15.5	1.2	6.3	22	IC50 (Quadruplex DNA [7]): 1700 nM; fold change (FC) (U2OS [16]): 1.37; ΔTm [8]: 21.4 °C; ΔTm (Quadruplex DNA [9]): 24.6 °C; IC50 [6]: 23500 nM; Kd (Quadruplex DNA [10]): 490 nM; IC50 (U2OS [17]): 20200 nM; EC50 (U2OS [18]): 20000 nM; fold change (FC) (Quadruplex DNA [19]): 0.77; Kd (Quadruplex DNA [11]): 3000 nM; IC50 (Quadruplex DNA [12]): 2700 nM; fold change (FC) [20]: 0.4; IC50 (Quadruplex DNA [13]): 1800 nM; Kd (Quadruplex DNA [14]): 380 nM; ΔTm [15]: 19.6 °C
Cc1ccc(-c2nc3n(ccc4nc(-c5ccccc5)c(/C=N/NC(=N)N)n43)c2/C=N/NC(=N)N)cc1	16.9	25.2	3.2	6.3	> 30	
Cc1ccc(-c2nc3n(ccc4nc(-c5ccccc5)c(/C=N/NC5=NCCN5)n43)c2/C=N/NC2=NCCN2)cc1	13.1	21.4	2.2	6.2	> 30	
N=C(N)N/N=C/c1c(-c2ccccc2)nc2ccn3c(C=O)c(-c4ccccc4)nc3n12	5.8	11.2	1.7	4.3	24.2	fold change (FC) (U2OS [16]): 2.32; ΔTm [8]: 21.6 °C; ΔTm (Quadruplex DNA [9]): 22 °C; IC50 [6]: 1900 nM; Kd (Quadruplex DNA [10]): 370 nM; IC50 (U2OS [17]): 2600 nM; EC50 (U2OS [18]): 2400 nM; fold change (FC) [21]: 2.5; Kd (Quadruplex DNA [11]): 7000 nM; Kd (Quadruplex DNA [14]): 300 nM; ΔTm [15]: 22.2 °C
Cc1ccc(-c2nc3ccn4c(/C=N/NC5=NCCN5)c(-c5ccccc5)nc4n3c2/C=N/NC2=NCCN2)cc1	9.1	15.2	1.1	5.3	> 30	IC50 (Quadruplex DNA [7]): 1200 nM; fold change (FC) (U2OS [16]): 1.45; ΔTm [8]: 21.4 °C; ΔTm (Quadruplex DNA [9]): 22.4 °C; IC50 [6]: 28600 nM; Kd (Quadruplex DNA [10]): 130 nM; IC50 (U2OS [17]): 108000 nM; EC50 (U2OS [18]): 100000 nM; fold change (FC) (Quadruplex DNA [19]): 2.4; IC50 (Quadruplex DNA [12]): 1300 nM; fold change (FC) [20]: 0.4; IC50 (Quadruplex DNA [13]): 1300 nM; Kd (Quadruplex DNA [14]): 120 nM; ΔTm [15]: 20.2 °C
Cc1ccc(-c2nc3n(ccc4nc(-c5ccc(C)cc5)c(/C=N/NC5=NCCN5)n43)c2C=O)cc1	1.5	3.8	0	1.3	6.8	
N=C(N)N/N=C/c1c(-c2ccc(Cl)cc2)nc2n1ccc1nc(-c3ccc(Cl)cc3)c(/C=N/NC(=N)N)n12	11.4	11.1	2.9	4.1	> 30	
O=Cc1c(-c2ccccc2)nc2n1ccc1nc(-c3ccccc3)c(/C=N/NC3=NCCN3)n12						fold change (FC) (U2OS [16]): 1.55; IC50 [6]: 2300 nM; IC50 (U2OS [17]): 4000 nM; EC50 (U2OS [18]): 4000 nM; fold change (FC) [21]: 2.5
Cc1ccc(-c2nc3n(ccc4nc(-c5ccc(C)cc5)c(/C=N/NC5=NCCN5)n43)c2/C=N/NC2=NCCN2)cc1	8.5	17.1	2.4	4.5	26.5	
